Assay results: paper PMC9677924 (International Journal of Nanomedicine, 2022)
≈ marks a conversion by molar mass, not a printed value.

Key:
[1] = cited from earlier work
MCF-7/HER2 tumors = assay: In vivo tumor inhibition studies; set-up: species or system nude mice; settings: day 24, compared with the PBS group; IV Q3D×4
In short: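 Female nude mice (7 weeks) injected s.c. in the right thigh with 1×10^6 MCF-7/HER2 cells, plus 20 μg estradiol valerate in sesame oil s.c. in the neck. At ~100 mm3, mice were randomized to 10 groups (n=4, saline control). They received IV tail-vein doses equivalent to 5 mg/kg taxane and/or 2.5 mg/kg PI3K inhibitor every 3 days ×4. Volume (L×W²/2) and body weight were recorded every 3 days. Tumors were excised and weighed on day 24.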

[2] = cited from earlier work; remark: listed apart in the source
[3] = In vitro release of docetaxel and pictilisib; type: physicochemical; settings: after 12 h
MCF-7/HER2 cells = assay: In vitro cytotoxicity, MTT assay; type: cell-based; settings: Homo sapiens, MCF7, 48 h, read-out: IC50 (ng/mL) Free Drug
In short: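 MCF-7/HER2 cells grown in DMEM/F12 with 10% FBS and 1% penicillin/streptomycin/amphotericin B at 37 °C, 5% CO2. Seeded at 1×10^4 cells/well for 24 h, then exposed to test compounds (free or nanocarrier forms) at 1~500 ng/mL. Methods give a 48 h exposure; the figure legend gives 72 h. Then 0.5 mg/mL MTT for 3 h, formazan dissolved in DMSO, absorbance read at 550 nm.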

[4] = In vivo pharmacokinetic studies; set-up: species or system Sprague-Dawley rats
Biosafety examination = type: in vivo, nude mice; settings: after the Q3D×4 regimen
In short: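 Organs and tumors came from the MCF-7/HER2 xenograft nude-mouse study (IV dosing every 3 days ×4). Tail morphology was examined on day 24. On day 28 after administration, tissues were fixed in 4% paraformaldehyde. Heart, liver, spleen, lungs and kidneys were H&E-stained and scored for inflammatory cell infiltration.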

[5] = In vivo biodistribution studies in MCF-7/HER2 tumor-bearing mice; set-up: species or system nude mice; settings: 8 h after administration; liver and kidneys
[6] = female, Sprague-Dawley, rat, plasma, iv, 2.5 mg/kg
[7] = female, Sprague-Dawley, rat, plasma, iv, 5 mg/kg

Row | SMILES | log P [1] | tumor weights / tumor inhibition (MCF-7/HER2 tumors) | pKa [2] | precipitation in the dialysis bag [3] | IC50 (MCF-7/HER2 cells) [ng/mL] | AUC(0-inf) [4, 6] [ng·h/mL] | AUC(0-t) [4, 6] [ng·h/mL] | Vd [4, 6] [L/kg] | half-life [4, 6] [h] | C0 (μg/mL) of PIC ([4]; pictilisib in plasma, IV 2.5 mg/kg BW PIC, rats, n=3, listed as Free PIC, 2.5 mg/kg) [µg/mL] | liver, H&E staining (inflammatory cell infiltration) (Biosafety examination) | accumulation of DTX in major organs [5] | AUC(0-inf) [4, 7] [ng·h/mL] | AUC(0-t) [4, 7] [ng·h/mL] | Vd [4, 7] [L/kg] | clearance [4, 7] [mL/min/kg] | half-life [4, 7] [h] | Relative bioavailability (%) of DTX ([4]; relative to Free DTX, IV 5 mg/kg BW DTX, rats) [%]
1 | CS(=O)(=O)N1CCN(Cc2cc3nc(-c4cccc5[nH]ncc45)nc(N4CCOCC4)c3s2)CC1 [PIC, pictilisib] | 1.96 | little antitumor efficacy | 13.19 | precipitation in the free PIC group was observed | 86.8 ± 17.6 (≈ 0.169 µM) | 536 ± 44 | 530 ± 46 | 19.7 ± 6.27 | 2.92 ± 0.97 | 0.691 ± 0.115 |  |  |  |  |  |  |  | 
2 | CC(=O)O[C@@]12CO[C@@H]1C[C@H](O)[C@@]1(C)C(=O)[C@H](O)C3=C(C)[C@@H](OC(=O)[C@H](O)[C@@H](NC(=O)OC(C)(C)C)c4ccccc4)C[C@@](O)([C@@H](OC(=O)c4ccccc4)[C@H]21)C3(C)C [DTX, docetaxel] |  |  |  |  | 12.5 ± 2.69 (≈ 0.0155 µM) |  |  |  |  |  | slight liver damage | higher accumulation in the liver and kidneys | 524 ± 37 | 487 ± 37 | 73.4 ± 5.22 | 160 | 5.32 ± 0.24 | 100
